{"source": "ChEMBL document CHEMBL1287758", "about": "“Synthesis of D- and L-tyrosine-chlorambucil analogs active against breast cancer cell lines” (Bioorg Med Chem Lett, 2010)", "assay_type_in_all_cases": "functional, cell-based", "key": {"[1]": {"test_system": "MCF7", "test": "Cytotoxicity against estrogen receptor-positive human MCF7 cells by MTT assay", "outline": "(§1)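 MTT read-out after 72 h continuous exposure of human breast cancer cells to compound. Each assay run in duplicate; IC50 taken from three independent experiments and reported as mean SEM. Chlorambucil served as positive control.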"}, "[2]": {"test": "Cytotoxicity against estrogen receptor-negative human MDA-MB-436 cells by MTT assay", "outline": "as §1"}, "[3]": {"test_system": "MDA-MB-231", "test": "Cytotoxicity against estrogen receptor-negative human MDA-MB-231 cells by MTT assay", "outline": "as §1"}, "[4]": {"test_system": "MDA-MB-468", "test": "Cytotoxicity against estrogen receptor-negative human MDA-MB-468 cells by MTT assay", "outline": "as §1"}, "[5]": {"details": "Homo sapiens, MCF7, read-out: IC50; call rule not given here"}, "[6]": {"details": "Homo sapiens, MDA-MB-436, read-out: IC50"}, "[7]": {"details": "Homo sapiens, MDA-MB-231, read-out: IC50"}, "[8]": {"details": "Homo sapiens, MDA-MB-468, read-out: IC50"}}, "data": [{"smiles": "COC(=O)[C@H](Cc1ccc(O)cc1)NC(=O)CCCCCCCCCCNC(=O)CCCc1ccc(N(CCCl)CCCl)cc1", "values": [{"measurement": "IC50", "setting": "[1]; [5]", "result": 67.9, "unit": "µM"}, {"measurement": "IC50", "setting": "[2]; mda-mb-436", "result": "Not Active"}, {"measurement": "IC50", "setting": "[3]; mda-mb-231", "result": "Not Active"}, {"measurement": "IC50", "setting": "[4]; mda-mb-468", "result": "Not Active"}]}, {"smiles": "O=C(CCCc1ccc(N(CCCl)CCCl)cc1)NCCCCCCCCCCC(=O)N[C@H](CO)Cc1ccc(O)cc1", "values": [{"measurement": "IC50", "setting": "[1]; [5]", "result": 19.4, "unit": "µM"}, {"measurement": "IC50", "setting": "[2]; mda-mb-436", "result": "Not Active"}, {"measurement": "IC50", "setting": "[3]; mda-mb-231", "result": "Not Active"}, {"measurement": "IC50", "setting": "[4]; mda-mb-468", "result": "Not Active"}]}, {"smiles": "COC(=O)[C@@H](Cc1ccc(O)cc1)NC(=O)CCCCCCCCCCNC(=O)CCCc1ccc(N(CCCl)CCCl)cc1", "values": [{"measurement": "IC50", "setting": "[1]; mcf7", "result": "Not Active"}, {"measurement": "IC50", "setting": "[3]; mda-mb-231", "result": "Not Active"}]}, {"smiles": "O=C(CCCc1ccc(N(CCCl)CCCl)cc1)NCCCCCCCCCCC(=O)N[C@@H](CO)Cc1ccc(O)cc1", "values": [{"measurement": "IC50", "setting": "[1]; [5]", "result": 16.3, "unit": "µM"}, {"measurement": "IC50", "setting": "[3]; mda-mb-231", "result": "Not Active"}]}, {"smiles": "O=C(CCCc1ccc(N(CCCl)CCCl)cc1)NCCCCCC(=O)N[C@@H](CO)Cc1ccc(O)cc1", "values": [{"measurement": "IC50", "setting": "[1]; [5]", "result": 67, "unit": "µM"}]}, {"smiles": "COC(=O)[C@H](Cc1ccc(O)cc1)NC(=O)CCCc1ccc(N(CCCl)CCCl)cc1", "values": [{"measurement": "IC50", "setting": "[1]; [5]", "result": 31.9, "unit": "µM"}, {"measurement": "IC50", "setting": "[2]; [6]", "result": 15.4, "unit": "µM"}, {"measurement": "IC50", "setting": "[3]; [7]", "result": 37.8, "unit": "µM"}, {"measurement": "IC50", "setting": "[4]; [8]", "result": 62.5, "unit": "µM"}]}, {"smiles": "O=C(CCCc1ccc(N(CCCl)CCCl)cc1)N[C@H](CO)Cc1ccc(O)cc1", "values": [{"measurement": "IC50", "setting": "[1]; [5]", "result": 34.1, "unit": "µM"}, {"measurement": "IC50", "setting": "[2]; [6]", "result": 24.4, "unit": "µM"}, {"measurement": "IC50", "setting": "[3]; [7]", "result": 39.6, "unit": "µM"}, {"measurement": "IC50", "setting": "[4]; [8]", "result": 55.1, "unit": "µM"}]}, {"smiles": "COC(=O)[C@H](Cc1ccc(O)cc1)NC(=O)CCCCCNC(=O)CCCc1ccc(N(CCCl)CCCl)cc1", "values": [{"measurement": "IC50", "setting": "[1]; [5]", "result": 25.4, "unit": "µM"}, {"measurement": "IC50", "setting": "[2]; [6]", "result": 15, "unit": "µM"}, {"measurement": "IC50", "setting": "[3]; [7]", "result": 36.8, "unit": "µM"}, {"measurement": "IC50", "setting": "[4]; [8]", "result": 59, "unit": "µM"}]}, {"smiles": "O=C(CCCc1ccc(N(CCCl)CCCl)cc1)NCCCCCC(=O)N[C@H](CO)Cc1ccc(O)cc1", "values": [{"measurement": "IC50", "setting": "[1]; [5]", "result": 62.2, "unit": "µM"}, {"measurement": "IC50", "setting": "[2]; [6]", "result": 28.9, "unit": "µM"}, {"measurement": "IC50", "setting": "[3]; [7]", "result": 55.1, "unit": "µM"}, {"measurement": "IC50", "setting": "[4]; [8]", "result": 77.3, "unit": "µM"}]}, {"smiles": "COC(=O)[C@@H](Cc1ccc(O)cc1)NC(=O)CCCc1ccc(N(CCCl)CCCl)cc1", "values": [{"measurement": "IC50", "setting": "[1]; [5]", "result": 50, "unit": "µM"}, {"measurement": "IC50", "setting": "[3]; [7]", "result": 47.2, "unit": "µM"}]}, {"smiles": "O=C(CCCc1ccc(N(CCCl)CCCl)cc1)N[C@@H](CO)Cc1ccc(O)cc1", "values": [{"measurement": "IC50", "setting": "[1]; [5]", "result": 31.4, "unit": "µM"}, {"measurement": "IC50", "setting": "[3]; [7]", "result": 29.8, "unit": "µM"}]}, {"smiles": "COC(=O)[C@@H](Cc1ccc(O)cc1)NC(=O)CCCCCNC(=O)CCCc1ccc(N(CCCl)CCCl)cc1", "values": [{"measurement": "IC50", "setting": "[1]; [5]", "result": 152, "unit": "µM"}]}, {"smiles": "O=C(O)CCCc1ccc(N(CCCl)CCCl)cc1", "note": "[CHLORAMBUCIL]", "values": [{"measurement": "IC50", "setting": "[1]; [5]", "result": 130, "unit": "µM"}, {"measurement": "IC50", "setting": "[2]; [6]", "result": 132, "unit": "µM"}, {"measurement": "IC50", "setting": "[3]; [7]", "result": 137, "unit": "µM"}, {"measurement": "IC50", "setting": "[4]; [8]", "result": 147, "unit": "µM"}]}]}
